Data from ChEMBL document CHEMBL1641443, “Design, synthesis and biological evaluation of small molecule inhibitors of CD4-gp120 binding based on virtual screening” (Bioorg Med Chem, 2011).

Assays:
[1] = system: Human immunodeficiency virus 1; test: Antiviral activity against recombinant HIV1 YU2 in Cf2Th-CCR5 cells assessed as viral infectivity by luciferase assasy relative to JRC-II-191; type: functional, isolate YU2
[2] = biological target: Envelope glycoprotein gp160 (Human immunodeficiency virus type 1 group M subtype B (isolate YU-2)(HIV-1), UniProt P35961); test: Binding affinity to HIV1 YU2 gp120 by isothermal titration calorimetry assay; design: species or system Human immunodeficiency virus type 1 (isolate YU2)
In short: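 ITC at 25 °C. Cell held gp120 at about 2 μM in PBS pH 7.4 with 2% DMSO. Heat per injection taken from the integrated signal. Kd from a single run unless noted otherwise.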

SMILES	fold change (FC) [1]	Kd [2]
CC1(C)CC(NC(=O)C(=O)Nc2ccc(Cl)c(F)c2)CC(C)(C)N1	1	
CC1(C)CC(NC(=O)CC(=O)Nc2ccc(Br)cc2)CC(C)(C)N1	0	
CC1(C)CC(NC(=O)CCC(=O)Nc2ccc(Br)cc2)CC(C)(C)N1	0	
CN(C(=O)C(=O)NC1CC(C)(C)NC(C)(C)C1)c1ccc(Cl)cc1	0	
CN(C(=O)C(=O)Nc1ccc(Cl)c(F)c1)C1CC(C)(C)NC(C)(C)C1	0	
CC1(C)CC(NCC(=O)Nc2ccc(Cl)c(F)c2)CC(C)(C)N1	0	
CC(C)(C)OC(=O)N1CCC(NC(=O)C(=O)Nc2ccc(Cl)c(F)c2)CC1	0	
O=C(Nc1ccc(Cl)c(F)c1)C(=O)NC1CCN(C(=O)c2ccccc2)CC1	0	
CCN1CCC(CNC(=O)C(=O)Nc2ccc(Cl)c(F)c2)CC1	0.2	
CC1(C)C2CCC1(C)C(NC(=O)C(=O)Nc1ccc(Cl)c(F)c1)C2 (stereo not given)	0	Not Active
CC1(C)CC(NC(=O)C(=O)Nc2ccc(Cl)c(F)c2)CC(C)(C)[N+]1(C)[O-] (stereo not given)	0.23	
CN1CCCC(ONC(=O)C(=O)Nc2ccc(Cl)c(F)c2)C1 (stereo not given)	0	
CC1CCCCN1C(C)CNC(=O)C(=O)Nc1ccc(Cl)c(F)c1 (stereo not given)	0	
CC1CN(CCNC(=O)C(=O)Nc2ccc(Cl)c(F)c2)CC(C)O1 (stereo not given)	0	
CC(C)(CNC(=O)C(=O)Nc1ccc(Cl)c(F)c1)N1CCOCC1	0	
CN1CCC(CNC(=O)C(=O)Nc2ccc(Cl)c(F)c2)(N(C)C)CC1	0.1	
CCn1ncnc1C(C)NC(=O)C(=O)Nc1ccc(Cl)c(F)c1 (stereo not given)	0	
CCc1n[nH]c(NC(=O)C(=O)Nc2ccc(Cl)c(F)c2)c1CC	0	
O=C(NCc1n[nH]c2c1CCCCC2)C(=O)Nc1ccc(Cl)c(F)c1	0.1	
O=C(Nc1ccc(Cl)c(F)c1)C(=O)Nc1cnn2c1NCCC2	0	
O=C(Nc1ccc(Cl)c(F)c1)C(=O)NC1CCc2[nH]ncc2C1 (stereo not given)	0	Not Active
O=C(Nc1ccc(Cl)c(F)c1)C(=O)Nc1cccc2[nH]ncc12	0	
Cn1ccnc1C(O)(CCNC(=O)C(=O)Nc1ccc(Cl)c(F)c1)C(F)(F)F (stereo not given)	0	
CC(NC(=O)C(=O)Nc1ccc(Cl)c(F)c1)c1ccc2c(c1)NC(=O)CO2 (stereo not given)	0	

SMILES	fold change (FC) [1]	Kd [2]
CCN1CCCC1CNC(=O)C(=O)Nc1ccc(Cl)cc1 (stereo not given)	0	
O=C(Nc1ccc(Cl)c(F)c1)C(=O)N[C@H]1CCN(Cc2ccccc2)C1	0	
O=C(Nc1ccc(Cl)c(F)c1)C(=O)N[C@@H]1CCN(Cc2ccccc2)C1	0	Not Active
O=C(NCC1CCN(C2CC2)C1)C(=O)Nc1ccc(Cl)c(F)c1 (stereo not given)	0.3	
O=C(Nc1ccc(Cl)c(F)c1)C(=O)NC1CCN(C2CCCCC2)C1 (stereo not given)	0.48	
O=C(NCC1CCN(CCN2CCOCC2)C1)C(=O)Nc1ccc(Cl)c(F)c1 (stereo not given)	0.1	
O=C(NC[C@@H]1CCCN2CCCC[C@H]12)C(=O)Nc1ccc(Cl)c(F)c1	0	
CC(C)(C)c1cc(CNC(=O)C(=O)Nc2ccc(Cl)c(F)c2)n[nH]1	0.1	
CC1(C)CC(NC(=O)C(=O)Nc2ccc(Cl)cc2F)CC(C)(C)N1	0	
CC1(C)CC(NC(=O)C(=O)Nc2ccc(Cl)cc2Cl)CC(C)(C)N1	0	
Cc1cc(Cl)ccc1NC(=O)C(=O)NC1CC(C)(C)NC(C)(C)C1	0	
CC1(C)CC(NC(=O)C(=O)Nc2ccc(Cl)cc2C(F)(F)F)CC(C)(C)N1	0	
COc1cc(Cl)ccc1NC(=O)C(=O)NC1CC(C)(C)NC(C)(C)C1	0	
CCOc1cc(Cl)ccc1NC(=O)C(=O)NC1CC(C)(C)NC(C)(C)C1	0	
CC1(C)CC(NC(=O)C(=O)Nc2ccc(Cl)cc2OCc2ccccc2)CC(C)(C)N1	0	
CC1(C)Cc2c(sc(NC(=O)C(=O)Nc3ccc(Cl)c(F)c3)c2C#N)C(C)(C)N1	0	
Nc1ncc(CNC(=O)C(=O)Nc2ccc(Cl)c(F)c2)cn1	0	
CNS(=O)(=O)Cc1ccc(CNC(=O)C(=O)Nc2ccc(Cl)c(F)c2)cc1	0	
CC(NC(=O)C(=O)Nc1ccc(Cl)c(F)c1)c1ccc(S(N)(=O)=O)cc1 (stereo not given)	0	
CCN(CC)C(CNC(=O)C(=O)Nc1ccc(Cl)c(F)c1)CC(C)C (stereo not given)	0	
CN(C)C(CNC(=O)C(=O)Nc1ccc(Cl)c(F)c1)c1ccco1 (stereo not given)	0	
CN(C)C(CNC(=O)C(=O)Nc1ccc(Cl)c(F)c1)N1CCCC1 (stereo not given)	0	
O=C(NCC(c1ccco1)N1CCCC1)C(=O)Nc1ccc(Cl)c(F)c1 (stereo not given)	0	
O=C(NCC(c1ccc(Cl)cc1)N1CCCC1)C(=O)Nc1ccc(Cl)c(F)c1 (stereo not given)	0.4	

SMILES	fold change (FC) [1]	Kd [2]
CN1CCN(C(CNC(=O)C(=O)Nc2ccc(Cl)c(F)c2)c2cccs2)CC1 (stereo not given)	0	
CN1CCN(C(CNC(=O)C(=O)Nc2ccc(Cl)c(F)c2)c2ccccc2Cl)CC1 (stereo not given)	0.11	
CC(NC(=O)C(=O)Nc1ccc(Cl)c(F)c1)C(c1ccccc1Cl)N1CCOCC1 (stereo not given)	0	
O=C(NCc1ccccc1CN1CCOCC1)C(=O)Nc1ccc(Cl)c(F)c1	0.5	
COc1cc(NC(=O)C(=O)NC2CC(C)(C)NC(C)(C)C2)ccc1Cl	0	
CC(C)Oc1cc(NC(=O)C(=O)NC2CC(C)(C)NC(C)(C)C2)ccc1Cl	0	
CC1(C)CC(NC(=O)C(=O)Nc2ccc(Cl)c(OCc3ccccc3)c2)CC(C)(C)N1	0	
CC1(C)CC(NC(=O)C(=O)Nc2cccc(OCc3ccccc3)c2)CC(C)(C)N1	0	
CC(C)COc1cc(Cl)ccc1NC(=O)C(=O)NC1CC(C)(C)NC(C)(C)C1	0	
CC1(C)CC(NC(=O)C(=O)Nc2ccc(N=[N+]=[N-])cc2)CC(C)(C)N1	0	
CC(C)c1ccccc1NC(=O)C(=O)NC1CC(C)(C)NC(C)(C)C1	0	
CC(C)c1cccc(NC(=O)C(=O)NC2CC(C)(C)NC(C)(C)C2)c1	0	
CC1(C)CC(NC(=O)C(=O)Nc2c[nH]c3ncccc23)CC(C)(C)N1	0	
CC1(C)CC(NC(=O)C(=O)Nc2ccc3ccccc3c2)CC(C)(C)N1	0	
CC1(C)CC(NC(=O)C(=O)Nc2ccc(-n3cc(CCc4ccccc4)nn3)cc2)CC(C)(C)N1	0	
CC1(C)CC(NC(=O)C(=O)Nc2ccc(-n3cc(-c4ccccc4)nn3)cc2)CC(C)(C)N1	0	
CC1(C)CC(NC(=O)C(=O)Nc2ccc(-n3cc(CCCCCO)nn3)cc2)CC(C)(C)N1	0	
O=C(COc1ccc(Cl)cc1)Nc1cc(=O)[nH]c(=O)[nH]1	0	
Cc1cc(SCC(=O)Nc2ccc(Cl)cc2)nc(=O)[nH]1	0	
O=C(Nc1ccc(Cl)cc1)c1cc2c([nH]c1=O)CCCC2	0	
O=C(Nc1ccc(Cl)cc1)Nc1ncnc2[nH]cnc12	0	
O=C(Nc1cc[nH]c(=O)n1)c1sc2cc(Cl)ccc2c1Cl	0	
O=C(Nc1ccc2c(c1)C(=O)NC2=O)c1ccc(Cl)c(Cl)c1	0	
CC1(C)CC(NC(=O)C(=O)Nc2ccc(Cl)cc2)CC(C)(C)N1	1	
